Here are results for 2 molecules from paper PMC3825418 (Investigational New Drugs, 2013).

Data set [1] deals with HeLa cells. Nature of the data set: Sulphorhodamine blue. The format is cell-based, human. As to conditions: 25 μM Etoposide and/or 200nM LTUSI54, 4 h, 2 days recovery; vs control. The essentials:
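Sulphorhodamine B assay on HeLa cells seeded at 2x10^3 cells/well and left to adhere overnight. Treated 4 h with 25 μM Etoposide, 200nM test compound or both, then PBS-washed. Recovery 48 h in medium containing 200nM test compound, or DMSO only for control and Etoposide-alone wells. Absorbance read at 538 nm. Mean ± SEM of four replicates; two-tailed t-test vs control.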

Data set [2] deals with γ-H2AX. Nature of the data set: Flow cytometry for γ-H2AX expression. The format is cell-based, human. As to conditions: for cells stained positive for γ-H2AX: 25 μM Etoposide, 200nM LTUSI54. A general note: Flow cytometry measures light scatter and fluorescence of single cells or particles in a stream.
The target of data set [3] is DNA-PK (Homo sapiens, UniProt P78527). Nature of the data set: DNA-PK inhibition assay. The format is biochemical. The note with it: IC50 greater than 100 μM taken as not active; data not shown.
Data set [4] relates to p38α. Kind of data set: Human phospho-kinase array, p38α. The format is cell-based. As to conditions: HeLa cells, 4 h; 25 μM Etoposide, 200nM LTUSI54; vs control. The method, boiled down:
(§1)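 HeLa cells in small flasks treated 4 h with medium, 25 μM Etoposide, 200nM test compound or combination, then lysed. Human phospho-kinase antibody membranes incubated overnight at 4 °C with lysate at 150 μg/ml protein. Detection antibody cocktail 2 h at room temperature, streptavidin-HRP 30 min, then chemiluminescence at increasing exposures. Fold change vs control; two runs with duplicate spots.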

In data set [5] the test system is HeLa cells. Kind of data set: Cell cycle analysis by flow cytometry. Format: cell-based, human. The note with it: 4 h treatment; for cells in G2/M phase / cells in S phase: vs control. The essentials: (§2)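 HeLa cells (DMEM, 10 % FBS) treated 4 h with 25 μM Etoposide, 200nM test compound or both, with or without 2 days recovery in medium containing test compound. Harvested, fixed in 70 % ethanol at −20 °C overnight, then stained with 25 μg/ml propidium iodide plus 100 μg/ml RNase for 30 min at 37 °C in the dark. Doublets and debris gated out. Mean ± SEM, three independent experiments.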

Data set [6] deals with HeLa cells. Nature of the data set: CellTox green cytotoxicity assay. The format is cell-based, human. As to conditions: 24 h.
Data set [7] deals with p53. Kind of data set: Human phospho-kinase array, p53. The format is cell-based. As to conditions: HeLa cells, 4 h; 25 μM Etoposide, 200nM LTUSI54; vs control. The essentials: as §1
The subject of data set [8] is PI3K isoforms. Kind of data set: PI3K inhibition assay. The note with it: any of the PI3K isoforms; IC50 greater than 100 μM taken as not active; data not shown. Format: biochemical.
Data set [9] has as its system HeLa cells. Nature of the data set: Sub G1 analysis. Format: cell-based, human. As to conditions: 25 μM Etoposide and/or 200nM LTUSI54, 4 h, 2 days recovery. The method, boiled down: as §2
[10] abbreviates: 4 h treatment followed by 2 days recovery.

As for “2-((3-methoxybut-3en-2-yl)amino)-8methyl-4H-benzo[1,3]oxazin-4one [LTUSI54]”, the “change in HeLa cell number (SRB)” value in [1] is “significant reduction in cell numbers”. Besides, the “cells stained positive for γ-H2AX” value in data set [2] (setting [10]) is recorded as 2.7%; in [2] (after 4 h treatment), 7.3%. The “inhibitory effect on DNA-PK (IC50)” value in [3] is given as “no inhibitory effect”. The “fold increase in activity (phosphorylation) of p38α” value in data set [4] is on record as 3.645 fold. In addition, the “cells in G2/M phase” value in [5] (2 days recovery) is given as “reduction of cells in G2/M phase”; in data set [5], “significant reduction of cells in G2/M phase”. Further, the “cells in S phase” value in [5] is given as “significant increase in cells in S phase”. Also, the “cytotoxic effect (CellTox green)” value in data set [6] (200nM) is recorded as “no cytotoxic effect”. For the same molecule, in [6] (100 μM, control 191 RFUs, p <0.0001), the CellTox fluorescence was 299.3 RFUs. Moreover, the “fold increase in activation of p53” value in [7] was determined as 1.5 fold. In [8], the “inhibitory effect on PI3K isoforms (IC50)” value is given as “no inhibitory effect”.

For the molecule `COc1cc([C@@H]2c3cc4c(cc3[C@@H](O[C@@H]3O[C@@H]5CO[C@@H](C)O[C@H]5[C@H](O)[C@H]3O)[C@H]3COC(=O)[C@H]23)OCO4)cc(OC)c1O` [Etoposide, reference compound], in data set [1], the “change in HeLa cell number (SRB)” value was “significant reduction in cell number”. Further, the “cells stained positive for γ-H2AX” value in data set [2] (setting [10]) was 15%; in [2] (after 4 h treatment), “about 80%”. Besides, the “fold decrease in γ-H2AX positive cells” value in [2] (2 days recovery vs 4 h treatment) is listed as “more than 5 fold”. For the same molecule, the “fold increase in activity (phosphorylation) of p38α” value in [4] was 2.64 fold. The “cells in S phase” value is “significant increase” in data set [5] (2 days recovery) and “increase in cells in S phase” in data set [5]. For the same molecule, in [5] (2 days recovery, vs control and LTUSI54 alone (p < 0.0001)), the “cells in G1 phase” value was “significant reduction in G1 cells”. Moreover, the “apoptotic cells (sub G1 phase)” value in data set [9] is reported as “significant increase in apoptotic cells”. Moreover, the “fold increase in activation of p53” value in data set [7] came to 3.5 fold.
